Reference: ChEMBL document CHEMBL4513216, “Probing the Open Global Health Chemical Diversity Library for Multistage-Active Starting Points for Next-Generation Antimalarials” (ACS Infect Dis, 2020)

experiment: Toxicity liver stage against HepG2, at 10uM; type: cell-based; set-up: test concentration 10 uM, cell line HepG2-A16-CD81EGFP; settings: human, HepG2-A16-CD81EGFP cells; read-out: INHIBITION
Summary of the method: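 Uninfected HepG2-A16-CD81EGFP cells, 3 × 10^3 per well, 1536-well, plated on prespotted compound at 10 μM final, parasite-free screening media added to match infected plates; puromycin 10 μM positive, DMSO 0.5% negative; run in parallel with 48 h PbLuc assay at 37 °C, 5% CO2; viability by CellTiter-Glo luminescence, normalized to controls.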

SMILES | cytotoxicity at 10 µM [%]
COc1cccc(NC(=O)Cn2c(=O)nc(N)c3cc(C)sc32)c1 | -8.72
O=C(NCC1(CO)CC1)c1ccccc1Cl | 5.47
O=C(NCC1(CO)CC1)c1ccccc1C(F)(F)F | 4
CC(=O)NCCn1ccc(-c2ccccn2)n1 | 7.38
CC(=O)N1CCC2(CC1)CN(C(C)=O)CC21CCNC1=O (configuration not stated) | -2.69
Cc1oncc1C(=O)N1CCC2(CC1)CN(S(C)(=O)=O)c1ccccc12 | 1.47
CC(=O)NCC(=O)N1CCC2(COCc3c(C)nc(N(C)C)nc32)C1 (configuration not stated) | 1.41
NC(=O)c1c(NC(=O)CCC(=O)O)sc2c1CCc1ccccc1-2 | -1.99
COc1cc(OCC(=O)NCCc2ccccc2)cc(OC)c1OC | 0.285
CC1CCN(C(=O)Cn2nc(Br)nc2Br)CC1 | -1.8
COC(=O)CCc1c(C)nn(-c2nc(C)cc(=O)[nH]2)c1C | 9.22
O=c1ccc(-c2cccs2)nn1CN1CCN(Cc2ccccc2)CC1 | -3.73
O=C(c1ccnnc1)N1C[C@H](Oc2cccnc2)[C@H]2OCCC[C@H]21 | -14.7
Cc1ccn(-c2ccnc(N3CCC(N4CCCCC4)CC3)n2)n1 | 4.54
Cc1nc(C)c(C(=O)N2CCc3nnc(C4CCCCN4C)n3CC2)s1 (configuration not stated) | 0.642
O=S(=O)(c1ccccc1)N1CCOC(Cn2ccnc2)C1 (configuration not stated) | 7.77
O=C(c1cc(-c2cccnc2)[nH]n1)N1CCCC(Cc2ccccn2)C1 (configuration not stated) | 7.5
CC(C)n1nnc(CC(=O)NCC2(c3ccccc3F)CCCC2)n1 | -0.325
COc1ccc2c(c1)NC(C1CCN(C(=O)C(C)C)CC1)NS2(=O)=O (configuration not stated) | -4.66
Oc1nc(C2CCN(Cc3ccccn3)CC2)cc2ccccc12 | 11.8
Cc1nn(C)cc1NC(=O)CC1CCN(CCc2ccccc2)CC1 | -4.92
NCc1cccc(-c2cccnc2C(=O)NCCCN2CCOCC2)c1 | -8.77
c1cc(-c2cnc(NC3CC3)nc2[C@H]2CCCO2)ccn1 | 9.83

SMILES | cytotoxicity at 10 µM [%]
O=C(Cn1cccc2cc(-c3ccc(F)cc3)nc1-2)N1CCC(O)CC1 | -7.74
Cc1cc(CN2CCN(Cc3ccc(C#N)cc3F)CC2)no1 | 1.71
NC(=O)CCOc1ccc(NC(=O)c2ccccc2OC(F)F)cc1 | 9.62
O=C(Cc1cccs1)NCCNc1nccc(C(F)(F)F)n1 | 10.9
CN1CCC(N(Cc2ccccc2)C(=O)c2nccn3ccnc23)CC1 | 3.52
CCN(Cc1ccncc1)C1CCN(c2ccccc2)C1=O (configuration not stated) | -1.83
CN(C)C(=O)N1CCN(Cc2cnc(-c3ccsc3)s2)CC1 | 2.03
CN(Cc1cnn(C)c1)C(=O)C(c1ccccc1)N1CCSCC1 (configuration not stated) | 5.21
CC(Cn1cncn1)NC(=O)N1CC2(CCCC2)c2ccccc21 (configuration not stated) | 5.65
Cc1cccc(OCCCNC(=O)Cn2ccc(C)cc2=O)c1 | -4.42
CN(C)C(=O)CCS(=O)(=O)Cc1ccn(-c2cccc(F)c2)n1 | -5.71
CCCNC(=O)CN1CCC(NCc2c(C)nn(C)c2OC)CC1 | -5.32
CC(C)OCCC(=O)N1CCN(CC(O)c2ccccc2)CC1 (configuration not stated) | -8.09
O=C(COC1CCCC1)NCCc1noc(-c2ccccn2)n1 | 3.41
COCc1nccc(C2CCCN(Cc3ccccc3C#N)C2)n1 (configuration not stated) | 6.05
COc1ccnc(N2CCN(C(=O)c3csc(C)n3)CC2)n1 | 0.313
COc1ccc(OCCNc2cccc(C(=O)N3CCOCC3)c2)cc1 | 7.08
Cc1nn(C)c(Cl)c1C(=O)NCc1cccnc1N1CCOCC1 | -132
OC(CN(Cc1ccccc1)Cc1cccnc1)c1ccco1 (configuration not stated) | -0.408
CC(C#N)CNS(=O)(=O)c1ccc(F)c(Br)c1 (configuration not stated) | -1.69
CN(C)C(=O)c1ccc(OC2CCCC2)cc1 | -3.51
Cc1noc(C)c1CNc1ccc2nc(C3CC3)sc2c1 | 10.8
CC1CCCN(S(=O)(=O)N2CCOC3(CCCC3)C2)C1 (configuration not stated) | -1.57

SMILES | cytotoxicity at 10 µM [%]
c1csc(SCC2CN=C(N3CCOCC3)S2)c1 (configuration not stated) | 10.3
CCC(NCc1ccccc1)c1ccccc1OCC(=O)NC (configuration not stated) | 16.2
CS(=O)(=O)Nc1cccc(C(=O)Nc2ccc3c(c2)C(=O)NC3)c1 | 5.91
CN(C)C1(CNC(=O)C2CCCN2Cc2ccc(F)cc2)CCOCC1 (configuration not stated) | 3.25
N#Cc1cc(Cl)ccc1N1CCN(C(=O)C2CCC2)CC1 | 10.1
CCN(Cc1ccoc1)C(=O)C1CCN(C(=O)OC(C)(C)C)C1 (configuration not stated) | -15.5
Cn1cc(C2CCCN2C(=O)Cn2ccc3ccc(Cl)cc32)cn1 (configuration not stated) | 8.81
O=S(=O)(Cc1ccccc1)NCc1nnc2n1CCC2 | 16.2
CC(C)(C)OC(=O)N1CSC[C@@H]1C(=O)NCc1ccncc1 | 1.17
NS(=O)(=O)c1cnc(NCC2(c3cccc(F)c3)CCOCC2)s1 | -5.71
CCC(C)C(=O)Nc1ccc(CCN2CCOCC2)cc1 (configuration not stated) | -0.578
COCC(NC(=O)NCc1cccc(Cl)c1)c1ccco1 (configuration not stated) | 6.4
CCN1CC(C(=O)NC(C)(C)CC(C)(C)C)CC1=O (configuration not stated) | -4.72
CN(C)CCCNC(=O)c1cc(Br)c2c(c1)OCCO2 | 13.3
CSCc1nc(C(C)(C)NC(=O)OC(C)(C)C)no1 | -8.44
COCCn1cc(C(=O)N2CCCC2c2cc(C)no2)ccc1=O (configuration not stated) | -17.7
Cc1cn(CC(=O)NC2CCN(S(C)(=O)=O)CC2)c2ccccc12 | 1.44
CN(Cc1nnc(C2CC2)n1C)C(=O)c1ccnc(OC2CCC2)c1 | -1.01
Cc1ccc(CNC(=O)Nc2cc(C(F)(F)F)c[nH]c2=O)cn1 | -21.8
O=C1CCCCN1Cc1cccc(NC(=O)N2CCSCC2)c1 | -9.99
Cc1cccc(N2CCN(CCNC(=O)c3ccnn3C)CC2)c1 | 10.4
COCC(=O)N1CCc2ccc(=O)n(CC3CC3)c2CC1 | 6.7
O=C(c1cccnc1)N1CCC2(CC1)CN(c1ccccn1)CCO2 | -69.5

SMILES | cytotoxicity at 10 µM [%]
N#Cc1cccc(N2CC3(CCN(C(=O)c4ccnnc4)C3)CC2=O)c1 (configuration not stated) | 2.64
Cn1nc(CN2CCCCC2)c2c1CN(C(=O)c1ccoc1)C2 | 2.83
CCC[C@H]1CN(c2cncc(C(=O)N3CCCCC3)n2)C[C@@H]1N(C)C | -11.2
CC(C)(C)c1ccc(OCc2nc3c(c(=O)[nH]2)CCNC3)cc1 | 5.11
CC(C)CNS(=O)(=O)c1ccc(C(=O)N(C)CCc2cn[nH]c2)cc1 | 4.48
CC1=C(CCN2CCCC(O)C2)C(C)(C)CCC1 (configuration not stated) | 3.43
CN(C)C(=O)c1ccc2c(c1)N(C)C(CC(=O)NC(CO)CO)CO2 (configuration not stated) | -4.36
CCC(C(=O)NC1CCCC1)n1ccc2ncccc2c1=O (configuration not stated) | 4.2
COCCN(C/C=C/c1ccccc1)Cc1nccs1 | 42.8
CCCc1ccc2oc(C(=O)N3CCN(CCOC)CC3)c(C)c2c1 | -8.36
Cc1n[nH]c(C)c1CCN(C)C(=O)C(c1cccnc1)N1CCOCC1 (configuration not stated) | -0.593
Cc1cc2c(cc1C(=O)N1CCC3(CC(=O)NC3=O)C1)OCCO2 (configuration not stated) | 7.15
CCn1nc(C)c(CCNC(=O)c2coc(CN3CCOCC3)c2)c1C | -0.386
CCn1c(CN(C)C)nnc1C1CCN(c2ccnc(C)c2)CC1 | 14.9
Cc1cc(N2CCCN(C(=O)Cc3csc(C)n3)CC2)ccn1 | -12
Cn1ncc2c(NCCC34CCCN3CCC4)nc(C3CCCC3)nc21 | -12.9
NC(=O)C1CCN(c2nc3nccc(-c4ccccc4)c3c(=O)[nH]2)CC1 | -9
COc1ccccc1CN(C)C(=O)NCc1c(C)cc(C)[nH]c1=O | -4.98
Cc1nn(C)c(Cl)c1C1CCCN1Cc1nc(-c2ccco2)no1 (configuration not stated) | -11.8
CC(C)c1nc(C2CCCN2CCS(=O)(=O)c2ccccc2)no1 (configuration not stated) | -5.28
CCN(CC)c1ccc(C(=O)N2CCCC(n3cncn3)C2)cn1 (configuration not stated) | -4.78
COc1ccc(CNC(=O)CCSCc2csc(C)n2)cn1 | -21.4
OC(CN1CCC(c2ccn[nH]2)CC1)c1ccc(F)cc1 (configuration not stated) | -28.9

SMILES | cytotoxicity at 10 µM [%]
Cc1nc(CN2CCC(c3ccnn3CCO)CC2)oc1C | -15.9
CC(O)CN1CCN(C(=O)c2ccn(-c3ccccc3Cl)n2)CC1 (configuration not stated) | -11.6
CCOc1cc(/C=C/c2ncc(C(=O)O)s2)cc(Br)c1O | -4.49
c1ncn(CC2CCCN(Cc3csc(-c4ccsc4)n3)C2)n1 (configuration not stated) | -9.86
Cc1noc(C)c1CN1CCCC(c2noc(C3CC3)n2)C1 (configuration not stated) | -12.8
CC(NC(=O)CCCOc1ccc(F)cc1)c1nnc2n1CCC2 (configuration not stated) | -16.1
CCOC(=O)C1CCN(Cc2csc(C(C)(C)C)n2)CC1 | -4.46
Cc1nc(C)n(CC2CCCN2Cc2cn(-c3ccccc3)nn2)n1 (configuration not stated) | 3.87
CCN(CC)C1CCN(C(=O)NCc2nncn2CC)CC1 | 2.72
Cc1c(CN2CCc3nc4sccc4c(=O)n3CC2)cnn1C | -2.75
O=C(CN(C1=NCCCC1)c1ccccc1)c1ccccc1 | -0.239
CC[C@@H]1N(Cc2cccnc2)CCC[C@]12CCC(=O)N2C | -0.213
O=C(Nc1cccnc1)[C@H]1C[C@@H]2CCN(c3nncs3)C[C@H]2O1 | -13.3
CN1CCOCC12CCN(Cc1ccoc1)CC2 | 2.93
NC(=O)N1CCC2(CCN(Cc3cccc(F)c3)CC2)CC1 | -10.1
O=S(=O)(c1cccc(F)c1)N1CC[C@H]2[C@H]1CCN2c1ncccn1 | -4.35
CC1=N[C@@]2(CC[C@@H]3CN(Cc4ccccc4)C[C@@H]32)C(=O)N1CC1CC1 | -0.302
Cn1cccc1C(=O)NCc1cnc2n1CCN(CC1CC1)C2 | 11.8
c1cnc(N2Cc3nccn3CC(COc3cccnc3)C2)nc1 (configuration not stated) | 10.7
COCc1cncc2c1CCN(Cc1ccccn1)C2 | -10.2
